ChEMBL document CHEMBL1122610, “Dichloro[1,2-bis(4-hydroxyphenyl)ethylenediamine]platinum(II) complexes: an approach to develop compounds with a specific effect on the hormone-dependent mammary carcinoma” (J Med Chem, 1984)
Values joined by “and” are separate entries in the source; they are usually repeats but may differ in a detail not shown here. Equal values may be shown once.

What was measured:
Mus musculus [1] = experiment: Animals without tumor after the test against the ADJ/PC6 Plasmacytoma cells of the BALB/C mouse at a dose of 15 mg/kg after 38 days was determined in vivo; assay type: functional, organism-based; parameters: dose 15 mg/kg
Mus musculus [2] = experiment: Antitumor activity against the ADJ/PC6 Plasmacytoma cells of the BALB/C mouse at a dose of 20 mg/kg after 37 days was determined in vivo; assay type: functional, organism-based; parameters: dose 20 mg/kg
How it was run: (§1)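 Female Balb/C mice, 14–18 g, inoculated subcutaneously with 5 × 10^6 ADJ/PC6 cells in 0.1 mL PBS (day 0). Compounds suspended in olive oil, given intraperitoneally as a single dose (day 1) or triple dose (days 1, 2, 3). Groups usually of 10 animals; cisplatin positive control. Test ran about 38 days; activity read as mean tumor volume as percent of untreated control (T/C, %).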

[3] = target: Estrogen receptor (Bos taurus) (UniProt Q9XSB5+P49884); experiment: In vitro inhibition of 1*10e-9 M [3H]estradiol binding to Estrogen receptor of calf uterine cytosol at 1*10e-5 M; assay type: protein assay
How it was run: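 Competition of [3H]estradiol binding in calf uterine cytosol (final protein 5 mg/mL); bound and free ligand separated by dextran-coated charcoal; percent inhibition of binding reported.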

Mus musculus [4] = experiment: Number of deaths against the ADJ/PC6 Plasmacytoma cells of the BALB/C mouse at a dose of 20 mg/kg after 38 days was determined in vivo; assay type: functional, organism-based; parameters: dose 20 mg/kg
Mus musculus [5] = experiment: Antitumor activity against the ADJ/PC6 Plasmacytoma cells of the BALB/C mouse at a dose of 20 mg/kg after 38 days was determined in vivo; Value denoted as dead/test = 0/10; assay type: functional, organism-based; parameters: dose 20 mg/kg; how it was run: as §1
Mus musculus [6] = experiment: Animals without tumor after the test against the ADJ/PC6 Plasmacytoma cells of the BALB/C mouse at a dose of 20 mg/kg after 38 days was determined in vivo; assay type: functional, organism-based; parameters: dose 20 mg/kg
Mus musculus [7] = experiment: Antitumor activity against the ADJ/PC6 Plasmacytoma cells of the BALB/C mouse at a dose of 15 mg/kg after 38 days was determined in vivo; Value denoted as dead/test = 1/10; assay type: functional, organism-based; parameters: dose 15 mg/kg; how it was run: as §1
Mus musculus [8] = experiment: Number of deaths against the ADJ/PC6 Plasmacytoma cells of the BALB/C mouse at a dose of 15 mg/kg after 38 days was determined in vivo; assay type: functional, organism-based; parameters: dose 15 mg/kg
Mus musculus [9] = experiment: Animals without tumor after the test against the ADJ/PC6 Plasmacytoma cells of the BALB/C mouse at a dose of 20 mg/kg after 37 days was determined in vivo; assay type: functional, organism-based; parameters: dose 20 mg/kg
Rattus norvegicus [10] = experiment: Compound was tested for the survival against L5222 Leukemia implanted rat at dose 20(60) mg/kg; assay type: functional, organism-based
How it was run: (§2)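 BD IX rats (3–6 months old, half female, half male), six per dose group, given 1 × 10^6 L 5222 cells in 1.0 mL physiological saline i.p. on day 0. The complex was in olive oil at a final 1 mg/mL and given i.p. as three injections, on days 1, 2, 3 or days 1, 5, 9. Read-out is median survival day and percent ILS.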

Mus musculus [11] = experiment: Number of deaths against the ADJ/PC6 Plasmacytoma cells of the BALB/C mouse at a dose of 20 mg/kg after 37 days was determined in vivo; Value denoted as dead/test = 2/10; assay type: functional, organism-based; parameters: dose 20 mg/kg
Rattus norvegicus [12] = experiment: Compound was tested for the increase in life span of L5222 Leukemia implanted rat at dose 20(60) mg/kg; assay type: functional, organism-based
How it was run: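 BD IX rats, 3–6 months old, half female and half male, six per dose group, given 1 × 10^6 L 5222 cells in 1.0 mL physiological saline intraperitoneally (day 0). Complex dissolved in olive oil at 1 mg/mL; three injections on days 1, 2, 3 or 1, 5, 9. Scored as percent increased life span (ILS).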

Mus musculus [13] = experiment: Animals without tumor after the test against the ADJ/PC6 Plasmacytoma cells of the BALB/C mouse at a dose of 8 mg/kg after 37 days was determined in vivo; assay type: functional, organism-based; parameters: dose 8 mg/kg
Rattus norvegicus [14] = experiment: Compound was tested for the survival against L5222 Leukemia implanted rat at dose 3.5(10.5) mg/kg; assay type: functional, organism-based; how it was run: as §2
Mus musculus [15] = experiment: Antitumor activity against the ADJ/PC6 Plasmacytoma cells of the BALB/C mouse at a dose of 8 mg/kg after 37 days was determined in vivo; assay type: functional, organism-based; parameters: dose 8 mg/kg; how it was run: as §1
Rattus norvegicus [16] = experiment: Compound was tested for the survival against L5222 Leukemia implanted rat at dose 3.5(10.5)mg/kg; assay type: functional, organism-based; how it was run: as §2
Mus musculus [17] = experiment: Number of deaths against the ADJ/PC6 Plasmacytoma cells of the BALB/C mouse at a dose of 8 mg/kg after 37 days was determined in vivo; assay type: functional, organism-based; parameters: dose 8 mg/kg
ADJ/PC6 = experiment: In vitro incorporation of the [3H]thymidine into the ADJ/PC6 Plasmacytoma cells; assay type: functional, cell-based; conditions: Mus musculus
How it was run: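 ADJ/PC6 tumor taken from passaged female Balb/C mice, minced and gently dispersed, then suspended in Eagle's MEM with 5% heat-inactivated horse serum, Hepes (5 mg/mL) and 0.1% Pluronic F 68, and filtered through gauze. Cells incubated 3 h at 37 °C with shaking, then pulsed with 1 μCi [methyl-3H]thymidine for 2 h. Ice-cold PBS stop, saline washes, sonication. Triplicates.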

MDA-MB-231 = experiment: In vitro incorporation of [3H]thymidine into hormone-independent MDA-MB 231 breast cancer cells; assay type: functional, cell-based; conditions: Homo sapiens
How it was run: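 MDA-MB 231 cells grown in McCoy 5a with 10% newborn calf serum and gentamycin, switched to 5% serum 1 h before the experiment. Compounds added from fresh 1000-fold Me2SO concentrates (final solvent 0.1%). [3H]Thymidine incorporation into TCA-precipitable material measured. Mean of triplicates.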

Substance	Activity (Mus musculus [1])	T/C (Mus musculus [2]) [%]	inhibition [3]	Deaths (Mus musculus [4])	T/C (Mus musculus [5]) [%]	Activity (Mus musculus [6])	T/C (Mus musculus [7]) [%]	Deaths (Mus musculus [8])	Activity (Mus musculus [9])	Median day of survival (Rattus norvegicus [10])	Deaths (Mus musculus [11])	ILS (Rattus norvegicus [12]) [%]	Activity (Mus musculus [13])	Median day of survival (Rattus norvegicus [14])	T/C (Mus musculus [15]) [%]	Median day of survival (Rattus norvegicus [16])	Deaths (Mus musculus [17])	ID50 (ADJ/PC6) [µM]	ID50 (MDA-MB-231) [nM]
(+) R,R-dichloro-[1,2-bis(4-hydroxyphenyl)ethylenediamine]platinum (II)	7	0	11% and 13.7% and 9.7%	0	0	7	1	1	8	18	2	175	–	–	–	–	–	–	–
CISPLATIN	–	–	–	–	–	–	–	–	–	–	–	–	10	17.5	0	14.5	0	9.5	650
